Experimental data reported in ChEMBL document CHEMBL4699443, “Position of lipidation influences anticancer activity of Smac analogs” (Bioorg Med Chem Lett, 2019).
Non-standard residues stand in square brackets, D forms with d. Residues, ends and D or L forms follow the SMILES beside them. *: point of attachment. Pro(cis-4-OPh) = O=C(O)[C@@H]1C[C@H](Oc2ccccc2)CN1; Bip = N[C@@H](Cc1ccc(-c2ccccc2)cc1)C(=O)O; X2 = CCCCCCCCCCCCCCCCCCS(=O)(=O)CCN*; Tle = CC(C)(C)[C@H](N)C(=O)O; X1 = CCCCCCCCCCCCCCCCCCSCCN*; NMeA = CN[C@@H](C)C(=O)O

Experiments:
BT-474 = test: Antiproliferative activity against human BT-474 cells assessed as growth inhibition after 48 hrs by PrestoBlue dye based fluorescence assay; format: functional, cell-based; details: BT-474, 48 h
MDA-MB-361 [1] = test: Antiproliferative activity against human MDA-MB-361 cells assessed as growth inhibition after 48 hrs by PrestoBlue dye based fluorescence assay; format: functional, cell-based; details: MDA-MB-361, 48 h
KOPN-8 [2] = test: Antiproliferative activity against human KOPN-8 cells assessed as growth inhibition after 48 hrs by PrestoBlue dye based fluorescence assay; format: functional, cell-based; details: KOPN-8, 48 h
HL-60 = test: Antiproliferative activity against human HL60 cells assessed as growth inhibition after 48 hrs by PrestoBlue dye based fluorescence assay; format: functional, cell-based; details: HL-60, 48 h
THP-1 = test: Antiproliferative activity against human THP1 cells assessed as growth inhibition after 48 hrs by PrestoBlue dye based fluorescence assay; format: functional, cell-based; details: THP-1, 48 h
[3] = Antiproliferative activity against human M233 cells assessed as growth inhibition after 48 hrs by PrestoBlue dye based fluorescence assay; format: functional, cell-based; details: M233, 48 h
[4] = Antiproliferative activity against human M263 cells assessed as growth inhibition after 48 hrs by PrestoBlue dye based fluorescence assay; format: functional, cell-based; details: M263, 48 h
PC-3 = test: Antiproliferative activity against human PC-3 cells assessed as growth inhibition after 48 hrs by PrestoBlue dye based fluorescence assay; format: functional, cell-based; details: PC-3, 48 h
T84 = test: Antiproliferative activity against human T84 cells assessed as growth inhibition after 48 hrs by PrestoBlue dye based fluorescence assay; format: functional, cell-based; details: T84, 48 h
[5] = Antiproliferative activity against human UM-SCC-5 cells assessed as growth inhibition after 48 hrs by PrestoBlue dye based fluorescence assay; format: functional, cell-based; details: UM-SCC-5, 48 h
[6] = Antiproliferative activity against human UM-SCC-12 cells assessed as growth inhibition after 48 hrs by PrestoBlue dye based fluorescence assay; format: functional, cell-based; details: UM-SCC-12, 48 h
[7] = Antiproliferative activity against human UM-SCC-178 cells assessed as growth inhibition after 48 hrs by PrestoBlue dye based fluorescence assay; format: functional, cell-based; details: UM-SCC-178, 48 h
KOPN-8 [8] = test: Induction of apoptosis in human KOPN8 cells assessed as viable cells at 10 uM after 24 hrs by AnnexinV/PI-staining based flow cytometry; format: functional; details: read-out: Activity
In short: (§1)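 KOPN-8 cells treated with 1 or 10 μM compound, alone or as an equimolar two-compound mixture. Cultured for a time course, then stained with annexin V and propidium iodide. Read by flow cytometry; populations gated by annexin V/PI staining, including annexin V+/PI+ double positives.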

KOPN-8 [9] = test: Induction of apoptosis in human KOPN8 cells assessed as early apoptotic cells at 10 uM after 24 hrs by AnnexinV/PI-staining based flow cytometry; format: functional; in short: as §1
KOPN-8 [10] = test: Induction of apoptosis in human KOPN8 cells assessed as late apoptotic cells at 10 uM after 24 hrs by AnnexinV/PI-staining based flow cytometry; format: functional; in short: as §1
KOPN-8 [11] = test: Induction of apoptosis in human KOPN8 cells assessed as necrotic cells at 10 uM after 24 hrs by AnnexinV/PI-staining based flow cytometry; format: functional; in short: as §1
KOPN-8 [12] = test: Induction of apoptosis in human KOPN8 cells assessed as viable cells at 10 uM after 48 hrs by AnnexinV/PI-staining based flow cytometry; format: functional; details: read-out: Activity; in short: as §1
KOPN-8 [13] = test: Induction of apoptosis in human KOPN8 cells assessed as early apoptotic cells at 10 uM after 48 hrs by AnnexinV/PI-staining based flow cytometry; format: functional; in short: as §1
KOPN-8 [14] = test: Induction of apoptosis in human KOPN8 cells assessed as late apoptotic cells at 10 uM after 48 hrs by AnnexinV/PI-staining based flow cytometry; format: functional; in short: as §1
KOPN-8 [15] = test: Induction of apoptosis in human KOPN8 cells assessed as necrotic cells at 10 uM after 48 hrs by AnnexinV/PI-staining based flow cytometry; format: functional; in short: as §1
KOPN-8 [16] = test: Induction of apoptosis in human KOPN8 cells assessed as viable cells at 10 uM after 72 hrs by AnnexinV/PI-staining based flow cytometry; format: functional; details: read-out: Activity; in short: as §1
KOPN-8 [17] = test: Induction of apoptosis in human KOPN8 cells assessed as early apoptotic cells at 10 uM after 72 hrs by AnnexinV/PI-staining based flow cytometry; format: functional; in short: as §1
KOPN-8 [18] = test: Induction of apoptosis in human KOPN8 cells assessed as late apoptotic cells at 10 uM after 72 hrs by AnnexinV/PI-staining based flow cytometry; format: functional; in short: as §1
KOPN-8 [19] = test: Induction of apoptosis in human KOPN8 cells assessed as necrotic cells at 10 uM after 72 hrs by AnnexinV/PI-staining based flow cytometry; format: functional; in short: as §1
KOPN-8 [20] = test: Induction of apoptosis in human KOPN8 cells assessed as viable cells at 10 uM after 168 hrs by AnnexinV/PI-staining based flow cytometry; format: functional; details: read-out: Activity; in short: as §1
KOPN-8 [21] = test: Induction of apoptosis in human KOPN8 cells assessed as early apoptotic cells at 10 uM after 168 hrs by AnnexinV/PI-staining based flow cytometry; format: functional; in short: as §1
KOPN-8 [22] = test: Induction of apoptosis in human KOPN8 cells assessed as late apoptotic cells at 10 uM after 168 hrs by AnnexinV/PI-staining based flow cytometry; format: functional; in short: as §1
KOPN-8 [23] = test: Induction of apoptosis in human KOPN8 cells assessed as necrotic cells at 10 uM after 168 hrs by AnnexinV/PI-staining based flow cytometry; format: functional; in short: as §1
KOPN-8 [24] = test: Induction of apoptosis in human KOPN8 cells assessed as increase in caspase 9 activity at 0.1 to 50 uM after 24 hrs by Caspase-glo reagent based microplate reader analysis relative to control; format: functional; details: dose microM 0.1-50
[25] = Tmax in C57BL/6 mouse at 10 mg/kg, sc by LC-MS analysis; format: ADME, organism-based; details: in vivo
In short: (§2)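 Mice individually weighed, then given a single SC dose of 10 mg/kg. Blood taken by retro-orbital bleeding at set time points. Plasma levels measured by triple-quadrupole LC/MS; plasma half-life derived from these levels.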

[26] = Cmax in C57BL/6 mouse at 10 mg/kg, sc by LC-MS analysis; format: ADME, organism-based; set-up: route subcutaneous, dose 10 mg/kg; details: in vivo; in short: as §2
[27] = Drug level in C57BL/6 mouse plasma at 10 mg/kg, sc after 30 mins by LC-MS analysis; format: ADME, organism-based; details: in vivo, 0.5 h; in short: as §2
MDA-MB-361 [28] = test: Antitumor activity against sc dosed human MDA-MB-361 cells xenografted in BALB mouse administered up to 12 days by caliper analysis; format: functional, organism-based; details: dose mg/kg 10-20, time 12.0 day
In short: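 Tumor-bearing mice, subcutaneous engraftment model; compound given SC at 10 or 20 mg/kg in 2% Cremophor EL, 2×5 injections (10 doses total). Read-out is tumor growth delay in days, taken at a tumor volume of 500 mm3.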

MCF7 = test: Antiproliferative activity against human MCF7 cells assessed as growth inhibition after 48 hrs by PrestoBlue dye based fluorescence assay; format: functional, cell-based; details: MCF7, 48 h
HepG2 = test: Antiproliferative activity against human HepG2 cells assessed as growth inhibition after 48 hrs by PrestoBlue dye based fluorescence assay; format: functional, cell-based; details: HepG2, 48 h
Hep 3B2 = test: Antiproliferative activity against human Hep3B cells assessed as growth inhibition after 48 hrs by PrestoBlue dye based fluorescence assay; format: functional, cell-based
[29] = Antiproliferative activity against human CEMTL cells assessed as growth inhibition after 48 hrs by PrestoBlue dye based fluorescence assay; format: functional, cell-based; details: CEM-TL
SK-MEL-28 = test: Antiproliferative activity against human SK-MEL-28 cells assessed as growth inhibition after 48 hrs by PrestoBlue dye based fluorescence assay; format: functional, cell-based; details: SK-MEL-28, 48 h
PANC-1 = test: Antiproliferative activity against human PANC-1 cells assessed as growth inhibition after 48 hrs by PrestoBlue dye based fluorescence assay; format: functional, cell-based; details: PANC-1, 48 h
LNCaP = test: Antiproliferative activity against human LNCAP cells assessed as growth inhibition after 48 hrs by PrestoBlue dye based fluorescence assay; format: functional, cell-based
HCT-116 = test: Antiproliferative activity against human HCT116 cells assessed as growth inhibition after 48 hrs by PrestoBlue dye based fluorescence assay; format: functional, cell-based; details: HCT-116, 48 h
SW480 = test: Antiproliferative activity against human SW480 cells assessed as growth inhibition after 48 hrs by PrestoBlue dye based fluorescence assay; format: functional, cell-based; details: SW480, 48 h
FaDu = test: Antiproliferative activity against human FADU cells assessed as growth inhibition after 48 hrs by PrestoBlue dye based fluorescence assay; format: functional, cell-based
[30] = Antiproliferative activity against human UM-SCC-6 cells assessed as growth inhibition after 48 hrs by PrestoBlue dye based fluorescence assay; format: functional, cell-based; details: UM-SCC-6, 48 h

CCCCCCCCCCCCCCCCCCSCCNC(=O)[C@H](Cc1ccc(-c2ccccc2)cc1)NC(=O)[C@@H]1C[C@H](Oc2ccccc2)CN1C(=O)[C@@H](NC(=O)[C@H](C)NC)C(C)(C)C (H-[NMeA][Tle][Pro(cis-4-OPh)][Bip]-X1)
EC50 (BT-474): 320 nM
EC50 (MDA-MB-361 [1]): 1700 nM
EC50 (KOPN-8 [2]): 1000 nM
EC50 (HL-60): 2000 nM
EC50 (THP-1): 8700 nM
EC50 [3]: 9500 nM
EC50 [4]: 2900 nM
EC50 (PC-3): 2200 nM
EC50 (T84): 2000 nM
EC50 [5]: 960 nM
EC50 [6]: 1100 nM
EC50 [7]: 2700 nM
viability at 10 µM (KOPN-8 [8]): 71%
Activity (KOPN-8 [9]): 1.67%
Activity (KOPN-8 [10]): 20.3%
Activity (KOPN-8 [11]): 7.06%
viability at 10 µM (KOPN-8 [12]): 79.3%
Activity (KOPN-8 [13]): 0.94%
Activity (KOPN-8 [14]): 17.8%
Activity (KOPN-8 [15]): 1.97%
viability at 10 µM (KOPN-8 [16]): 74.9%
Activity (KOPN-8 [17]): 1.27%
Activity (KOPN-8 [18]): 22.4%
Activity (KOPN-8 [19]): 1.41%
viability at 10 µM (KOPN-8 [20]): 87.6%
Activity (KOPN-8 [21]): 1.81%
Activity (KOPN-8 [22]): 9.97%
Activity (KOPN-8 [23]): 0.63%
fold change (FC) (KOPN-8 [24]): 1.5
Tmax [25]: 16 h
Cmax [26]: 15.1265 µM
Cp [27]: 7.5633 µM
Activity (MDA-MB-361 [28]): Dose-dependent effect

CCCCCCCCCCCCCCCCCCS(=O)(=O)CCNC(=O)[C@H](Cc1ccc(-c2ccccc2)cc1)NC(=O)[C@@H]1C[C@H](Oc2ccccc2)CN1C(=O)[C@@H](NC(=O)[C@H](C)NC)C(C)(C)C (H-[NMeA][Tle][Pro(cis-4-OPh)][Bip]-X2)
EC50 (MCF7): 48200 nM
EC50 (HepG2): 2100 nM
EC50 (Hep 3B2): 240 nM
EC50 [29]: 14200 nM
EC50 (SK-MEL-28): 11300 nM
EC50 (PANC-1): 4700 nM
EC50 (LNCaP): 10500 nM
EC50 (PC-3): 2300 nM
EC50 (HCT-116): 1500 nM
EC50 (SW480): 25700 nM
EC50 (FaDu): 640 nM
EC50 [30]: 4800 nM
EC50 [6]: 1100 nM
